Activity calls are given as the source filed them. The rule behind the calls is not given here.
Tests used:
[1] = biological target: T1, Amyloid-beta precursor protein (Homo sapiens, UniProt P05067); assay: Inhibition of amyloid beta (1 to 42) (unknown origin) aggregation incubated at 37 degC for 16 hrs by thioflavin T fluorescence assay
In short: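 Aβ42 at 40 μM (in DMSO/PBS pH 6.6), mixed 2:1:1 with sample and 80 μM ThT stock, shaken 15 min, then held at 37 °C for 16 h. Read by ThT fluorescence. IC50 measured only for samples with ≥60% inhibition: six concentrations, three independent experiments, mean % inhibition fitted to a four-parameter variable-slope log(inhibitor)–response curve.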

Drosophila = assay: Enhancement of short-term memory in Drosophila w1118 (isoCJ1) P35*H29.3 model of human Abeta42 transgenic Alzheimer's disease model assessed as increase in performance index at 100 uM fed to flies for 7 days by Pavlovian olfactory learning method; assay type: functional, organism-based
In short: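 Male flies: elav-GAL4c155 (P35) × UAS-Aβ42 (H29.3) F1, with 2U*H29.3 as normal controls. Newly hatched flies kept about 120 per vial and reared at 28 °C, 42% RH. Fed 100 μM (from 10 mM stock) in 50 μL daily for 4 h, days 2–8. Controls got matching DMSO. Pavlovian olfactory learning done in the dark at 24 °C, 70% RH. Read-out is performance index; two vials per PI.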

[2] = biological target: T1, Amyloid-beta precursor protein; assay: Inhibition of amyloid beta (1 to 42) (unknown origin) aggregation at 100 uM incubated at 37 degC for 16 hrs by thioflavin T fluorescence assay
In short: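 Aβ42 prepared at 40 μM in DMSO plus PBS (0.01 M, pH 6.6), mixed 2:1:1 with sample and 80 μM ThT stock. Shaken 15 min, incubated at 37 °C for 16 h, then ThT fluorescence read. Inhibition = (F0−Fi)/F0×100 against no-sample wells. Three independent experiments.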

T1 sequence (P05067 whole entry): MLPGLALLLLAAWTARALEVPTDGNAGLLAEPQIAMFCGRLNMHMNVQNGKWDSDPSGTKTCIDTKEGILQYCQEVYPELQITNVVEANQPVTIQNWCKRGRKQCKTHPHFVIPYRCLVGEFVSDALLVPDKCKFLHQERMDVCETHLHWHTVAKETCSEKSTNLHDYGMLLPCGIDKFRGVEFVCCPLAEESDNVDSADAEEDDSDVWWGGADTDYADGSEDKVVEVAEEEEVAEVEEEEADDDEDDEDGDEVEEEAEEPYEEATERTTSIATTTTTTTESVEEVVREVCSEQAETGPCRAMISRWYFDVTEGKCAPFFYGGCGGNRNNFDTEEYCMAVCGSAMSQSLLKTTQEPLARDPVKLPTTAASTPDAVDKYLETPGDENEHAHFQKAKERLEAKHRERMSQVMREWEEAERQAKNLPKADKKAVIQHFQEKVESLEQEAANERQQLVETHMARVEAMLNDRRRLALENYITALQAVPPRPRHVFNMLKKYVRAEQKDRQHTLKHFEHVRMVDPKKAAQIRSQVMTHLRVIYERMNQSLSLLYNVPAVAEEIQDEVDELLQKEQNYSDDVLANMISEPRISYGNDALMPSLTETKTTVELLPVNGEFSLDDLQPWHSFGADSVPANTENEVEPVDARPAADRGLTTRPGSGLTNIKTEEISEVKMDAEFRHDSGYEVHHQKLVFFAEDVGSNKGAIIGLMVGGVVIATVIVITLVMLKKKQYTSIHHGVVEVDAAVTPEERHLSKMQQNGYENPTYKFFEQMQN

Structure (SMILES) | IC50 [1] [µM] | Activity (Drosophila) | inhibition [2] [%]
C[C@]12CCC(=O)c3coc(c31)C(=O)C1=C2[C@@H](O)C[C@]2(C)C(=O)CC[C@@H]12 | 1.2 | Active | 98.8
O=C(O[C@@H]1Cc2c(O)cc(O)cc2O[C@@H]1c1cc(O)c(O)c(O)c1)c1cc(O)c(O)c(O)c1 [EPIGALOCATECHIN GALLATE] | 0.5 | – | 95.1
C[C@]12CC[C@H](O)c3coc(c31)C(=O)C1=C2[C@@H](O)C[C@]2(C)C(=O)CC[C@@H]12 | – | Active | 54.6
C[C@@]12c3ccc4c(c3C(=O)c3occ(c31)[C@@H](O)C[C@@H]2O)CCC4=O | 10.1 | Active | 99
C[C@@]1(O)c2ccc3c(c2C(=O)c2occ([C@@H](O)CCO)c21)CCC3=O | 71.9 | Active | 80.5
C[C@@]12C(=O)CC[C@H]1C1=C(C[C@H]2O)[C@@]2(C)CC[C@H](O)c3coc(c32)C1=O | 43.5 | Active | 70.4
C[C@]1(O)c2ccc3c(c2C(=O)c2occ([C@@H](O)CCO)c21)CCC3=O | 95.9 | Active | 63.5
C[C@]1(O)c2ccc3c(c2C(=O)c2occ(CCO)c21)CCC3=O | 34.3 | Active | 62.8
C[C@@]12c3ccc4c(c3C(=O)c3occ(c31)C(=O)C[C@H]2O)CCC4=O [DEMETHOXYVIRIDIN] | 13.4 | – | –
C[C@]1(O)c2ccc3c(c2C(=O)c2occ(CCCO)c21)CCC3=O | 28 | Active | 89.5
